Experimental data taken from PubChem BioAssay AID2300 (The Scripps Research Institute Molecular Screening Center, 2010).
Out of some 320,000 compounds screened, about 380 (0.12%) were called active.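 The calls were made as follows: active = percent inhibition above the cutoff of mean plus 3 SD of all tested compounds, set per screening campaign (cut at about 20% in these data); inactive = the rest.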 Many of the other results were omitted from the sample, so actives are more common in it than they were.

target: Photoreceptor-specific nuclear receptor (Homo sapiens) (UniProt Q9Y5X4); assay: inhibitors of NR2E3-RetCOR corepressor binding, primary screen, NR2E3 agonist project, biochemical, TR-FRET, GST-NR2E3, biotin-RetCOR (AID 2300); settings: 1536-well, at 4.78 µM, active compounds read high;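 also: 0% = DMSO wells and 100% = biotin wells as full block of FRET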
Sequence (Q9Y5X4 whole entry, looked up): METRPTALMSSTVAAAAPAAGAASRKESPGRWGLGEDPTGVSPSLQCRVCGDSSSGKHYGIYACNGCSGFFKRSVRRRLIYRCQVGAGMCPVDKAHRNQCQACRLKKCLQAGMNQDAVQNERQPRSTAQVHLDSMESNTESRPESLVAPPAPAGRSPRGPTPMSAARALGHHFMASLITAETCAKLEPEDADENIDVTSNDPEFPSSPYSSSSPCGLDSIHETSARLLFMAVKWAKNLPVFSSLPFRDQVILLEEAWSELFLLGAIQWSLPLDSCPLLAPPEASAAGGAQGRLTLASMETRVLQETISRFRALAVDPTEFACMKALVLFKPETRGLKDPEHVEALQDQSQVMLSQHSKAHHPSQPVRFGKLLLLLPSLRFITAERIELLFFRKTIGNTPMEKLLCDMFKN
How it was run: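 System: GST-NR2E3 and biotin-RetCOR proteins; probe or stimulus: 7 nM biotin-RetCOR; doses: compound at 4.8 µM, single dose; schedule: Compound–protein incubation for 5 h at 4 °C; detection: time-resolved FRET; read-out: percent inhibition; controls: biotin wells as high control, 0.6% DMSO wells as low control; format: 1536-well plates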

Inhibition of corepressor binding, inactive:
COc1ccc2oc(C(=O)N(CC(C)C)C3CCS(=O)(=O)C3)c(C)c2c1 (stereo not given) 3.14%
CC(=O)c1cccc(NC(=O)CN2C(=O)c3cccnc3Oc3ccc(Cl)cc32)c1 1.24%
O=C(NCC(c1ccco1)N1CCc2ccccc21)c1cccc(F)c1 (stereo not given) -1.2%
O=[N+]([O-])c1ccc(Oc2ccc(F)cc2Br)c2ccncc12 3.74%
Cc1ccccc1C(CC(=O)c1cccs1)C(C#N)C#N (stereo not given) 3.7%
CC(=O)N1CCSc2ccc(S(=O)(=O)N3CCC(C)CC3)cc21 -0.82%
N=c1n(CCc2ccccc2)c2ccccc2n1Cc1ccccc1F -5.83%
O=C(CSc1nc2c(cnn2-c2ccc(F)cc2)c(=O)[nH]1)N1CCCCCC1 -0.57%
NS(=O)(=O)c1ccc(NC2=CC(c3ccc(F)cc3)N(c3ccc(S(N)(=O)=O)cc3)C2=O)cc1 (stereo not given) 1.09%
COc1ccc(NC(=O)CN2C(=O)C(c3ccccc3)=NC23CCCCCC3)cc1OC 1.4%
Cc1coc2c(O)cc3c(c12)OC1(N2CCCCC2)C(=O)NCCCC31 (stereo not given) -2.68%
CN(C(=O)CSc1nnc(-c2ccc(C(C)(C)C)cc2)n1C)C1CCS(=O)(=O)C1 (stereo not given) -0.57%
NC(=S)c1ccc(C(N)=S)o1 2.26%
CCCOC(=O)c1c(NC(=O)c2cnn3c2NC(c2ccccc2)CC3C(F)(F)F)sc2c1CCCC2 (stereo not given) 0.87%
O=C(COC(=O)CNS(=O)(=O)c1ccc(F)c(F)c1F)NC1CCCC1 1.54%
N#C/C(=C/c1ccc(Cl)cc1)NC(=O)c1ccccc1 0.97%
CC(=O)Nc1ccc(N2CCOCC2)c(C(=O)Nc2cccc(C)c2)c1 0.26%
CCN(CC)Cc1csc2ccc(Br)cc12 -3.8%
C=CCNC(=O)CSc1nc2sc(C)c(C)c2c(=O)[nH]1 -1.07%
CCOc1cc(NC(=O)CCl)c(OCC)cc1NC(C)=O -2.07%
O=C(COC(=O)Cc1ccc(Br)cc1)Nc1c(F)c(F)c(F)c(F)c1F -1.39%
C=C1c2c(Cl)ccc(O)c2C(O)=C2C(=O)[C@]3(O)C(O)=C(C(N)=O)C(=O)[C@@H](N(C)C)[C@@H]3[C@@H](O)C12 (stereo not given in full) 3.15%
Cc1csc(Nc2ccc(Cl)cc2)[n+]1-c1ccc(Cl)cc1 -0.2%
O=c1[nH]cccc1-c1nc2ccccc2n1Cc1ccc(Cl)cc1 5.14%
Cc1ccn2c(c1)nc(=O)c1cc(S(=O)(=O)N3CCC(C)CC3)ccc12 2.72%
C[C@H](NC(=O)c1nc[nH]c1C(=O)NCC(=O)OC(C)(C)C)c1ccccc1 -2.19%
CCc1ccc(NC(=O)CN2CCC(C(=O)c3ccc(OC)cc3)CC2)cc1 4.08%
CN(C)CCOc1cccc(Br)c1 -0.9%
COc1cccc(CNC(=O)c2cccnc2Sc2ccc(Cl)cc2)c1 0.2%
C/C(=N/O)c1ccc(N2C(=O)C3C4C=CC(C3C2=O)C2C3C(=O)N(c5ccc(/C(C)=N/O)cc5)C(=O)C3C42)cc1 (stereo not given) -3.35%
O=C(CCNS(=O)(=O)c1cccs1)N1CCN(c2ccc(F)cc2)CC1 0.06%
O=c1cnnc(Nc2ccccc2F)[nH]1 3.47%
CCCCC(=O)Nc1c2c(nn1-c1ccc([N+](=O)[O-])cc1)CS(=O)(=O)C2 2.14%
CCOc1ccccc1Nc1ccc(C(=O)O)cc1[N+](=O)[O-] 0.59%
Cc1cc(C)n(CC(C)NCc2c(C(=O)N3CCOCC3)nc3c(C)cccn23)n1 (stereo not given) -0.74%
O=C(Cn1cncn1)N/N=C/c1c2ccccc2cc2ccccc12 -7.82%
O=C(NCCCN1CCOCC1)C1CCCN(S(=O)(=O)N2CCCCC2)C1 (stereo not given) 0.58%
FC(F)Oc1ccccc1NC(=S)Nc1cccc(Cl)c1Cl 3.12%
CSc1sc(C(=O)NC(=O)NCc2cccnc2)c(C)c1-c1ccon1 -5.08%
CCOC(=O)c1c(NC(=O)CN2C(=O)NC3(CCC(C)CC3)C2=O)sc(C)c1CC (stereo not given) 1.08%
COc1cccc(N(CC(=O)NCCSc2ccccn2)S(C)(=O)=O)c1 -2.09%
Cc1ccc(Sc2ccncc2S(N)(=O)=O)cc1 0.79%
Fc1ccc(CNc2nc3ccccc3n3nnnc23)cc1 -0.09%
CCC(CC)C(=O)Nc1c2c(nn1-c1ccc(C)cc1)CS(=O)(=O)C2 0.73%
Cc1ccc(CN2CCN(Cc3ccc(OCCO)cc3)CC2CCO)o1 (stereo not given) 3.85%
COc1cc(C(F)(F)F)c(C(=O)N(C)c2ccc(Cl)cc2)cn1 -2.07%
O=C(CCc1ccc(S(=O)(=O)N2CCOCC2)cc1)Nc1ccc2ccccc2c1 0.61%
C/C(=N/NC(=O)CSc1ccccn1)c1ccc([N+](=O)[O-])cc1 3.53%
CCOC(=O)c1ccc(N=C2SC(C(=O)NC)CC(=O)N2CCc2ccccc2)cc1 (stereo not given) -2.67%
CC1(C)CC(O)C(CCC(O)c2ccccc2)C(C)(C)N1 (stereo not given) 0.53%
O=C(OCC1O[C@@H](OC(=O)c2cc(O)c(O)c(O)c2)[C@@H](OC(=O)c2cc(O)c(O)c(O)c2)[C@@H](OC(=O)c2cc(O)c(O)c(O)c2)[C@@H]1OC(=O)c1cc(O)c(O)c(O)c1)c1cc(O)c(O)c(O)c1 (stereo not given in full) 11.9%
COC(=O)C1=NN(c2ccccc2)C2C(=O)N(c3ccccc3OC)C(=O)C12 (stereo not given) -1.01%
Cc1ccc(C(=O)COC(=O)c2cccc(N3C(=O)c4c(C)nc5ccccc5c4C3=O)c2)cc1C -4.34%
COCCNC(=O)CN1C(=O)CSc2ncccc21 4.79%
CCCC(=O)n1nc(NCc2ccc(OC)cc2)nc1NCc1ccc(OC)cc1 -0.61%
CN(C(=O)CN1C(=O)NC(C)(CCc2ccccc2)C1=O)c1ccccc1 (stereo not given) 3.26%
CCCCSc1nc2c(c(=O)n1CC)SC(C)C2 (stereo not given) 4.84%
ONC(=Nc1ccccc1)c1ccccc1Cl -0.75%
CC(C)C[C@@H](N)c1nnc(SCC(=O)c2ccc(Cl)cc2)o1 -0.27%
CCc1cc2c(SCC(=O)Nc3ncc(Cl)c(C)c3Cl)ncnc2s1 2.24%

Inhibition of corepressor binding, active:
CC(=O)c1sc2nc(SCC(=O)N3CCCCC3)[nH]c(=O)c2c1C 29.3%
Cc1cccc(NC(=O)c2sc3nc(N4CCOCC4)c4c(c3c2N)CCCC4)c1 27.8%
C=CCOc1cccc(C2C(C(=O)c3ccc(C)o3)=C(O)C(=O)N2CCCn2ccnc2)c1 (stereo not given) 25.8%
CCOC(=O)c1ccc(NC(=S)N2CCN(c3ccccn3)CC2)cc1 43.1%
N#Cc1ccccc1Sc1ccccc1C(=O)OCC(=O)NC1CCCCC1 26.6%
